The values that follow come from ChEMBL document CHEMBL1141025, “Replacing alkyl sulfonamide with aromatic sulfonamide in sulfonamide-type RXR agonists favors switch towards antagonist activity” (Bioorg Med Chem Lett, 2009).

The source made the active and inactive calls. The rule behind the calls is not given here.

Experiment [1] has as its target T1, Retinoic acid receptor RXR-alpha (Homo sapiens) (UniProt P19793).
T1 sequence (whole entry): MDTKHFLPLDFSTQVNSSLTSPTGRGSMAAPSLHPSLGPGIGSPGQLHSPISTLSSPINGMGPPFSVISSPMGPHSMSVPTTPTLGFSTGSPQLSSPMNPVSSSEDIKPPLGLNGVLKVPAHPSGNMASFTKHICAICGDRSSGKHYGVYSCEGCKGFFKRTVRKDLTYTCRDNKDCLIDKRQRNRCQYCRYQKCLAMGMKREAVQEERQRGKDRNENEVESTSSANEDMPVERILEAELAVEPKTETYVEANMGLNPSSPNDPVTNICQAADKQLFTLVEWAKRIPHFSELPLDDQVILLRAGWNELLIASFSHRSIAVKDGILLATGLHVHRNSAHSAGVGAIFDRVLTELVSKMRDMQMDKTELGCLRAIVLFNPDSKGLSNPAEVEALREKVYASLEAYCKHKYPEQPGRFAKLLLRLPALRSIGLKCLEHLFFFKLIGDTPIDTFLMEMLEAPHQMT
As to the kind of experiment: Agonist activity at RXRalpha expressed in african green monkey COS1 cells by luciferase reporter gene assay relative to LGD1069. Type of experiment: functional, cell-based. The settings on record: COS-1. The method, boiled down:
(§1)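 Luciferase reporter gene assay in COS-1 cells. Each subtype's activity is expressed relative to 1 μM LGD1069, an RXR pan-agonist, used as the reference.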

The target of experiment [2] is T2, Retinoic acid receptor RXR-beta (Homo sapiens) (UniProt P28702).
T2 sequence (whole entry): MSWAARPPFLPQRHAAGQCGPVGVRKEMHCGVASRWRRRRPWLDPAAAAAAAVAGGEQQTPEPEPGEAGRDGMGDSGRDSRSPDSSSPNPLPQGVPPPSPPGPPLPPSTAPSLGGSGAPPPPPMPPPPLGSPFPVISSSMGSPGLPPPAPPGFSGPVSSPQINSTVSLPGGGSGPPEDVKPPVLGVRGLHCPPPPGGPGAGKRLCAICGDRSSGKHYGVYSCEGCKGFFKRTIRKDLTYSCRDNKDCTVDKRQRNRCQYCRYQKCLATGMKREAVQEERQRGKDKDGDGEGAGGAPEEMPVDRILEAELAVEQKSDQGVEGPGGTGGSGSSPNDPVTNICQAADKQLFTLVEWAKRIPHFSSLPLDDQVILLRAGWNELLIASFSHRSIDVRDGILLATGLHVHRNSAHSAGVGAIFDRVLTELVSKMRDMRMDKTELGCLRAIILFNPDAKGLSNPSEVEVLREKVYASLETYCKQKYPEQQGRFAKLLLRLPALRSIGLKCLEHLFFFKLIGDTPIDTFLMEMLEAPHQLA
As to the kind of experiment: Agonist activity at RXRbeta expressed in african green monkey COS1 cells by luciferase reporter gene assay relative to LGD1069. Type of experiment: functional, cell-based. As to conditions: COS-1. The method, boiled down: as §1
A general note: Reporter assays use an easily measured gene product as a stand-in for the process of interest.

Experiment [3] concerns the target T3, Retinoic acid receptor RXR-gamma (Homo sapiens) (UniProt P48443).
T3 sequence (whole entry): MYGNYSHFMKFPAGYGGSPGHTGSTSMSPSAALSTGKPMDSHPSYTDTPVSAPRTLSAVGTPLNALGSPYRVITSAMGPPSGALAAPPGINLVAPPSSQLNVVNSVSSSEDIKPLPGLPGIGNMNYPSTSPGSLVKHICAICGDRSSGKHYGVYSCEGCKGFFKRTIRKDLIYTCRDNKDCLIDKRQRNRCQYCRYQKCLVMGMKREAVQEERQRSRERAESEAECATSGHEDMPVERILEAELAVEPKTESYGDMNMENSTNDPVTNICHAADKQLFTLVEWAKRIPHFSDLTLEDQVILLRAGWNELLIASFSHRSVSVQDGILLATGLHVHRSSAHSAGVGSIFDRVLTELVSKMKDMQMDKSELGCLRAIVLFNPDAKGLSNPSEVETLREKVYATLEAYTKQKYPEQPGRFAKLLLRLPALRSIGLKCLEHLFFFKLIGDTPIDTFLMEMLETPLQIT
As to the kind of experiment: Agonist activity at RXRgamma expressed in african green monkey COS1 cells by luciferase reporter gene assay relative to LGD1069. Type of experiment: functional, cell-based. The settings on record: COS-1. Put shortly: as §1

For experiment [4], the target named is T4, Retinoic acid receptor RXR-alpha (Homo sapiens, UniProt P19793).
T4 sequence (P19793 whole entry): T1 sequence (whole entry)
The experiment in a line: Antagonist activity at RXRalpha expressed in african green monkey COS1 cells assessed as inhibition of LGD-1069-induced agonist activity. Type of experiment: functional, cell-based, COS-1.

Experiment [5] deals with T5, Retinoic acid receptor RXR-beta (Homo sapiens, UniProt P28702).
T5 sequence (P28702 whole entry): T2 sequence (whole entry)
As to the kind of experiment: Antagonist activity at RXRbeta expressed in african green monkey COS1 cells assessed as inhibition of LGD-1069-induced agonist activity. Type of experiment: functional, cell-based, COS-1. Put shortly: (§2)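 Luciferase reporter gene assay in COS-1 cells measuring inhibition of LGD1069-driven activity. IC50 is taken from full dose–response curves spanning 10^-7 to 10^-5 M.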

The target in experiment [6] is T6, Retinoic acid receptor RXR-gamma (Homo sapiens, UniProt P48443).
T6 sequence (P48443 whole entry): T3 sequence (whole entry)
The experiment in a line: Antagonist activity at RXRgamma expressed in african green monkey COS1 cells assessed as inhibition of LGD-1069-induced agonist activity. Type of experiment: functional, cell-based, COS-1. Put shortly: as §2

By IC50 is commonly meant the concentration that inhibits the measured activity by half. With `CC1(C)CCC(C)(C)c2cc(N(c3ccc(C(=O)O)cn3)S(=O)(=O)c3ccccc3)ccc21`, the outcome in experiment [1], in experiment [2] and in experiment [3] was inactive. The concentration for half-maximal inhibition (IC50) in experiment [4], in experiment [5] and in experiment [6] was > 10 µM in each case.
With `COc1ccc(S(=O)(=O)N(c2ccc3c(c2)C(C)(C)CCC3(C)C)c2ccc(C(=O)O)cn2)cc1`, the result in experiment [1], in experiment [2] and in experiment [3] was inactive. Further, the half-inhibitory concentration (IC50) is 2.7 µM in experiment [4], 3.9 µM in experiment [5] and 6.6 µM in experiment [6].
Take `CC1(C)CCC(C)(C)c2cc(N(c3ccc(C(=O)O)cn3)S(=O)(=O)c3ccc(Cl)cc3)ccc21`: the result in experiment [1], in experiment [2] and in experiment [3] was inactive. The IC50 was found to be 4.1 µM in experiment [4], 0.87 µM in experiment [5] and 4.5 µM in experiment [6].
In the case of `Cc1ccc(S(=O)(=O)N(c2ccc3c(c2)C(C)(C)CCC3(C)C)c2ccc(C(=O)O)cn2)cc1`, the outcome in experiment [1], in experiment [2] and in experiment [3] was inactive. The values for the half-inhibitory concentration (IC50) in experiment [4], in experiment [5] and in experiment [6] were 5.2 µM, 3 µM and 3.8 µM, respectively.
Consider `CCCCS(=O)(=O)N(c1ccc2c(c1)C(C)(C)CCC2(C)C)c1ccc(C(=O)O)cn1`, for which the IC50 in experiment [4], in experiment [5] and in experiment [6] was > 10 µM throughout.
Turning to `CC1(C)CCC(C)(C)c2cc(N(c3ccc(C(=O)O)cn3)S(=O)(=O)c3ccc(C(F)(F)F)cc3)ccc21`, the result in experiment [1], in experiment [2] and in experiment [3] was inactive. The half-maximal inhibitory concentration (IC50) in experiment [4] was determined as 3.2 µM; in experiment [5] it was 0.75 µM; in experiment [6], 2.7 µM.
With `CN1c2ccc([N+](=O)[O-])cc2N=C(c2ccc(C(=O)O)cc2)c2cc3c(cc21)C(C)(C)CCC3(C)C`, the IC50 in experiment [5] was found to be 0.044 µM; in experiment [6] it was 0.38 µM.
For the molecule `CC1(C)CCC(C)(C)c2cc(N(c3ccc(C(=O)O)cn3)S(=O)(=O)c3ccc([N+](=O)[O-])cc3)ccc21`, the result in experiment [1], in experiment [2] and in experiment [3] was inactive. Also, the IC50 in experiment [4], in experiment [5] and in experiment [6] was > 10 µM each time.
